Test results from ChEMBL document CHEMBL1122490, “Aporphines. 48. Enantioselectivity of (R)-(-)- and (S)-(+)-N-n-propylnorapomorphine on dopamine receptors” (J Med Chem, 1983).

Key:
Rattus norvegicus [1] = organism: Rattus norvegicus; assay: Percent control of stimulation of cAMP production in rat striatal homogenate at 50 micro M concentration; assay type: functional
Method in brief: (§1)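 Rat corpus striatum homogenates were incubated with excess ATP and theophylline to inhibit phosphodiesterase. cAMP formed per 2.5-min assay above the basal (no agonist) level was measured by protein-binding assay. Results are given as mean pmol ± SEM, and as percent of the blank control, with 5–12 replicates per concentration.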

Rattus norvegicus [2] = organism: Rattus norvegicus; assay: Stimulation of cAMP production in homogenates of corpus striatum from rat brain, at a concentration of 50 uM.; assay type: functional, organism-based; method in brief: as §1
Rattus norvegicus [3] = assay: Stereotypic behavior of male Sprague-Dawley rats, after a sc administration of 5 dose(mg/kg); assay type: functional
Method in brief: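 Male Sprague-Dawley rats (175–200 g), group-housed with free food and water, 12-h light cycle. Drug freshly dissolved in ice-cold 1 mM citric acid/0.9% saline (1:4, v/v), given sc; vehicle injected as placebo. Stereotypy rated 0–3 by experienced observer from 30-s observations every 10 min over 60 min (maximum 18). Four to six rats per dose; means ± SEM.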

| Structure (SMILES) | Control (Rattus norvegicus [1]) [%] | cAMP production (Rattus norvegicus [2]) [N] | Stereotypy score (Rattus norvegicus [3]) |
| --- | --- | --- | --- |
| NCCc1ccc(O)c(O)c1 | 217 | 5.39 |  |
| CCCN1CCc2cccc3c2[C@@H]1Cc1ccc(O)c(O)c1-3.CCCN1CCc2cccc3c2[C@H]1Cc1ccc(O)c(O)c1-3 (racemic; (+)) |  |  | 17.2 |
| CCCN1CCc2cccc3c2[C@@H]1Cc1ccc(O)c(O)c1-3.CCCN1CCc2cccc3c2[C@H]1Cc1ccc(O)c(O)c1-3 (racemic; (-)) |  |  | 18 |
| CCCN1CCc2cccc3c2[C@@H]1Cc1ccc(O)c(O)c1-3.CN1CCc2cccc3c2[C@H]1Cc1ccc(O)c(O)c1-3 (stereo in doubt; (+)) |  |  | 17.5 |
| CCCN1CCc2cccc3c2[C@@H]1Cc1ccc(O)c(O)c1-3.CN1CCc2cccc3c2[C@H]1Cc1ccc(O)c(O)c1-3 (stereo in doubt; (-)) |  |  | 17.7 |
| CN1CCc2cccc3c2[C@H]1Cc1ccc(O)c(O)c1-3 [APOMORPHINE] |  |  | 18 |
